CSC inhib: blocks cancer stem cells | inhibition, % at 7.5 µM | AID 2717 | 1.1% of 300,000 active | cancer stem cell-like cells viability, luminescence; in the data active = inhibition above about 75%; tested in HMLE shEcad cells
SKKanGAS inh: SKKanGAS growth inhibition | inhibition, % at 7.5 µM | S. pyogenes SKKanGAS, kanamycin growth, BacTiter-Glo, 6 h | 1.3% of 300,000 active | AID 1662;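 active = mean replicate score, as percent of positive control median, at least 50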;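 also: strain carries kanamycin resistance gene driven by streptokinase promoter and grows in 40 µg/ml kanamycin; loss of luminescence reflects streptokinase promoter inhibition or plain growth inhibition; 0% = median of DMSO wells and 100% = positive control at its reference dose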
Beta cell apopt: blocks beta cell apoptosis. INS-1E cytokine-induced death, ATP luminescence, 48 h; percent of positive-control rescue, neutral wells zero. protection from apoptosis, % (no concentration beside the values). 0.8% of 300,000 active;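 active = Every replicate reaches about 75%, or at least half do and their mean reaches it too, limit read from the data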;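 also: 0% = cytokine-treated negative control wells and 100% = positive control rescue; higher means more ATP so stronger rescue from cytokine killing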
L major viab: Leishmania major promastigote growth inhibition; Leishmania major promastigotes, resazurin fluorescence viability; inhibition, % at 10 µM; 9% of 200,000 active; AID 1063; in the data active = inhibition above about 50%;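 also: promastigotes grown with compound for 44 hours at 28 °C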
Mdm2 MdmX PPI: human Mdm2/MdmX binding inhibition; AID 485346; 3% of 330,000 active; inhibition, % at 8 µM; SaOS-2 split-luciferase Mdm2/MdmX complementation, luminescence;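 active = inhibition of at least 50% at 8 µM in the primary screen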
Target sequence (O15151 whole entry, looked up): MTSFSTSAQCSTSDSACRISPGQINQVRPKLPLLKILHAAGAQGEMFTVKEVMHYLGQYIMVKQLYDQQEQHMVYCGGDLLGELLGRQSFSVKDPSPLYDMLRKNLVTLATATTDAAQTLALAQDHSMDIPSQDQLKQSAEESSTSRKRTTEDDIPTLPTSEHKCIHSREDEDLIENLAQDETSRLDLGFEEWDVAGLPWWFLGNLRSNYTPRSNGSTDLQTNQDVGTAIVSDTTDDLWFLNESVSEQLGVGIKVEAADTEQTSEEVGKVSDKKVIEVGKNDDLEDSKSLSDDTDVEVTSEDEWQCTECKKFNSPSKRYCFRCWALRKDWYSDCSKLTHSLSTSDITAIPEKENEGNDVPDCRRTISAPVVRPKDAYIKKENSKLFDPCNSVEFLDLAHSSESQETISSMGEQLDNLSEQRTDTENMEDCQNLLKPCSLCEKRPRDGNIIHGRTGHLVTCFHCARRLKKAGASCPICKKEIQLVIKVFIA
Target sequence (Q00987 whole entry, looked up): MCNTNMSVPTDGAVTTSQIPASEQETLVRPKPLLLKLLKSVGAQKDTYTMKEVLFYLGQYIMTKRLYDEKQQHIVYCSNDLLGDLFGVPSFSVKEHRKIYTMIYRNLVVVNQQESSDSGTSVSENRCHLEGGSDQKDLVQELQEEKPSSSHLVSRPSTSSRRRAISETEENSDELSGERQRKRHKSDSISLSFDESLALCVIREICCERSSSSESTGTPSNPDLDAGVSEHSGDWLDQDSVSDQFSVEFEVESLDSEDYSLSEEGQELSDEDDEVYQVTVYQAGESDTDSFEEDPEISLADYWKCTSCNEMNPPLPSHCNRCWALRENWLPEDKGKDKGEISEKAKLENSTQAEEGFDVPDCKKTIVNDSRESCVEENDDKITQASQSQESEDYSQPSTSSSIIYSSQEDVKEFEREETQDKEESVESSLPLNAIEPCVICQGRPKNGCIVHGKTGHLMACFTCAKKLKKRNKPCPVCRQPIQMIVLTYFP
T cruzi repl: T. cruzi replication inhibition | T. cruzi beta-gal in NIH3T3, luminescence, 90 h | inhibition, % (concentration not given with the values) | 1.4% of 300,000 active;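 active = mean inhibition across valid replicates above about 55%, limit read from the data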;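 also: signal also drops with host cell toxicity which is not excluded here; 0% = plate median of DMSO wells and 100% = zero luminescence signal; higher percent means less beta-gal luminescence so fewer parasites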
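Read-out: Parasite load inhibition, % | Test system: Mouse NIH/3T3 fibroblasts infected with β-gal-expressing T. cruzi Tulahuen C4 | Amount: 5,000 cells/well | Medium: DMEM, 2% fetal bovine serum | Signal: GalScreen β-gal luminescence, detergent lysis, 60 min | Timing: 3 h attach, ≥90 h co-culture | Also added: Tulahuen C4 trypomastigotes, 5000/well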
Mdm2 MdmX conf: confirmation of human Mdm2/MdmX interaction inhibitors; AID 489028; 55% of 10,000 active; shares compounds with Mdm2 MdmX PPI; Mdm2-MdmX binding, luminescent assay; inhibition, % at 8 µM; in the data active = inhibition above about 40%
FLuc counter: full-length luciferase inhibition in Mdm2/MdmX counter-screen. shares compounds with Mdm2 MdmX PPI. inhibition, % at 8 µM. SaOS-2 full-length luciferase counterscreen, luminescence. 77% of 6,200 active;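 active = mean inhibition at 8 µM reaching about 37%, which flags the compound as non-specific, limit read from the data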;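 also: p53-null SaOS-2 cells with luciferase driven by a doxycycline-inducible promoter; compound on cells about two nights before reading with doxycycline added after day one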
* marks the source's active call; other numbers are inactive results; ? = inconclusive; . = no result shown. Most compounds without a hit are left out; they make up all but 9.4% or so of the library.

SMILES | CSC inhib | SKKanGAS inh | Beta cell apopt | L major viab | Mdm2 MdmX PPI | T cruzi repl | Mdm2 MdmX conf | FLuc counter
COc1ccc(-n2nc(C(=O)NCC(=O)Nc3cccc(Cl)c3)c3ccccc3c2=O)cc1OC | . | -6 | 10 | . | 80* | 30 | 48* | 37*
CC1(C(=O)NCCCNc2ncc(C(F)(F)F)cc2Cl)C=CC2(CCCCC2)N1C(=O)c1ccccc1 (stereo not given) | . | 5 | . | . | -5 | 17 | . | .
CN(C)c1ccc(C(CNC(=O)COc2ccc(Cl)cc2)N2CCCC2)cc1 (stereo not given) | -7 | -9 | 0 | . | 17 | 6 | . | .
CC1CCN(CCCNC(=O)c2ccc3c(=O)n(Cc4ccc(Cl)cc4)c(=S)[nH]c3c2)CC1 | 88* | 14 | -6 | 100* | 88* | 8 | 38 | 76*
O=C(N/N=C/c1cc(Cl)cc([N+](=O)[O-])c1O)c1cc(-c2ccccn2)nc2ccccc12 | 45 | ? | 68 | . | 59* | 21 | 2 | .
O=c1c(O)c(-c2ccc(O)cc2)oc2cc(O)cc(O)c12 | -13 | 3 | . | . | 23 | -7 | . | .
COc1ccc(Cl)cc1NC(=O)c1noc(C)c1[N+](=O)[O-] | 22 | -5 | -5 | . | 8 | -14 | . | .
O=C(COC(=O)COc1ccccc1)NC1CCS(=O)(=O)C1 (stereo not given) | -21 | . | 0 | . | 12 | . | . | .
O=C(c1ccc(Cl)cc1)N1CCC(=O)N(C(CO)Cc2ccccc2)CC1 (stereo not given) | . | 11 | -4 | . | -4 | -13 | . | .
CSc1nc(Sc2ccccc2Cl)c2ccccc2n1 | . | 59* | -9 | -1 | 53* | -1 | 46* | 55*
Cc1[nH]n(-c2ccccc2)c(=O)c1N=Nc1ccccc1O | . | 68* | . | 3 | 59* | 47 | 58* | 42*
c1coc(CNc2nc(N3CCCCC3)nc3ccccc23)c1 | 3 | 8 | 22 | 96* | 52* | 49 | 4 | .
COc1ccc2nc(C)cc(SCC(=O)N/N=C/c3ccc(O)cc3O)c2c1 | 104* | 2 | 77* | 98* | 55* | -2 | 79* | 37*
CCN(CC)CCn1nc2c3c(cccc3c1=O)-c1ccccc1-2 | 105* | . | 113* | 100* | 83* | 58* | 83* | 20
Cc1ccc(C)c(NC(=O)CN(C)C(=O)c2oc3c(Cl)cccc3c2C)c1 | -3 | -9 | -8 | . | 25 | 16 | . | .

Source: PubChem BioAssay
